A selection: hits, their analogues and other compounds. The true share with any hit is near 3.2%.
ABHD4 inh: inhibitors of mouse ABHD4; 370,000 tested, 0.54% active; Q8VD66; inhibition, % at 8.92 µM; purified mABHD4, FP-Rh probe fluorescence polarization;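 active means inhibition exceeding the mean over every tested compound plus 3 SD, cut at about 30% in these data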;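 further: 0% = plate median of compound wells and 100% = S159A mutant with DMSO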
Target sequence (Q8VD66 whole entry, looked up): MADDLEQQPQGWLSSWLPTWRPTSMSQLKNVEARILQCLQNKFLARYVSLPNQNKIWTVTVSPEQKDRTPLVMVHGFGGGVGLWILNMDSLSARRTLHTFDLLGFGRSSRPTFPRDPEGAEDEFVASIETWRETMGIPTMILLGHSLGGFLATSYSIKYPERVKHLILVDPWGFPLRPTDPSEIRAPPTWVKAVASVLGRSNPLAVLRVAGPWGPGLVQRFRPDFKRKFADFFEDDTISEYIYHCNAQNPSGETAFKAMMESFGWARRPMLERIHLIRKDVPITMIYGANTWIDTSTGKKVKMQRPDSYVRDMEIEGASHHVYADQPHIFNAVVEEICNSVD
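Assay system: Wild-type mouse ABHD4 protein | Medium: HEPES pH 7.0 buffer, 150 mM NaCl, 0.01% Pluronic F-127 | Incubation: Enzyme–compound pre-incubation 45 min, then probe 60 min, both 25 °C | Technique: Fluorescence polarization with parallel and perpendicular emission, 525/598 nm | Evaluation: % inhibition of FP-Rh probe binding versus controls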
DAGLB inhibitor: blocks human DAGLB lipase activity | Q8NCG7 | HEK293T DAGLB membrane lysate, EnzChek fluorogenic substrate | inhibition, % at 5.17 µM | 340,000 tested, 0.059% active | AID 504411; in the data active means inhibition above about 34%;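 further: 0% = enzyme with vehicle and 100% = wells lacking enzyme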
LEDGF integ inh: blocks HIV-1 LEDGF/p75-dependent DNA integration | inhibition, % at 3.7 µM | TR-FRET IN-LEDGF/p75 DNA integration, Eu/Cy5 | 370,000 tested, 0.64% active | AID 743269;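 active means inhibition above the screen-wide mean plus 3 SD, cut at about 13% in these data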;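 further: signal is the Cy5 over europium emission ratio at 671 and 618 nm; 0% = plate median of compound wells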
HTRA1 inhibitor: HTRA1 (human) protease inhibition; recombinant HTRA1, FP-rhodamine activity-based probe, fluorescence polarization; inhibition, % at 5.96 µM; 340,000 tested, 0.5% active; AID 504803; in the data active means inhibition above about 36%;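 further: 0% = enzyme with DMSO and 100% = wells lacking enzyme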
PRMT1 FP inh: PRMT1 (human) inhibition, primary screen. recombinant PRMT1, activity-based probe fluorescence polarization. inhibition, % at 2.79 µM. 370,000 tested, 1.3% active;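 active means inhibition above about 21% made by adding two undisclosed values, limit read from the data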
rCAG binder: binds r(CAG) RNA repeats; 370,000 tested, 1.3% active; r(CAG) RNA repeat, TO-PRO-1 dye displacement fluorescence; inhibition, % at 3 µM;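 active means inhibition above the plate cutoff, the mean of all test compounds on that plate plus 3 SD, cut at about 35% in these data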;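 further: 0% = DMSO alone and 100% = 100 µM mitoxantrone as full dye displacement; higher means more dye released from RNA so lower well fluorescence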
rCAG bind conf: r(CAG) RNA repeat binding, confirmation | shares compounds with rCAG binder | TO-PRO-1 dye displacement fluorescence | inhibition, % at 3 µM | 4,300 tested, 70% active | AID 652065;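 active means inhibition above a per-plate cutoff, the mean inhibition of sample wells plus 3 SD, cut at about 35% in these data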;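 further: loss of TO-PRO-1 fluorescence as compound displaces dye from 1x1 AA loop RNA; 0% = DMSO only wells and 100% = 100 µM mitoxantrone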
DNA CAG counter: disrupts DNA CAG TO-PRO-1 complex, flagging rCAG hits. 4,300 tested, 94% active. inhibition, % at 3 µM. shares compounds with rCAG binder. d(CAG) DNA oligo TO-PRO-1 dye displacement, fluorescence;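 active means inhibition above its plate's cutoff, the mean test-well inhibition plus 3 SD, cut at about 4.8% in these data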;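 further: 0% = DNA dye mix with DMSO and 100% = 100 µM mitoxantrone; hits displace the dye from DNA and so lower well fluorescence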
Active calls of the source: *; / = no result given.

SMILES	ABHD4 inh	DAGLB inhibitor	LEDGF integ inh	HTRA1 inhibitor	PRMT1 FP inh	rCAG binder	rCAG bind conf	DNA CAG counter
COc1ccc(N(CC(=O)NCc2ccco2)S(=O)(=O)c2ccc(C)cc2)cc1OC	2.4	-1.0	6.7	5.4	1.6	-0.9	/	/
CCCS(=O)(=O)NC(=O)C1(C)CCN1C(=O)Cc1ccc(-c2ccccc2)cc1 (stereo unspecified)	1.4	/	-1.4	/	0.5	20.8	/	/
Cc1cc2c(NC(=O)CCCC(=O)O)cccc2nn1	2.4	-1.6	0.7	-5.1	-1.2	0.4	/	/
Cc1ccc(N(CC(=O)N=Nc2c(O)[nH]c3ccccc23)S(C)(=O)=O)c(C)c1	-3.8	0.2	-1.0	1.5	-2.2	3.0	/	/
Cc1ccc(-c2nc3cccnc3s2)cc1NS(=O)(=O)c1cccs1	-3.5	-0.8	-1.2	-26.1	5.1	26.1	/	/
O=C(Nc1ccc(O)cc1)c1ccc2c(c1)C(=O)N(Cc1ccccc1)C2=O	2.0	1.4	1.0	4.2	-1.3	8.9	/	/
CCCS(=O)(=O)c1c(S(=O)(=O)CCC)c2c(N)cccn2c1C(=O)c1ccc(Br)cc1	9.4	5.8	2.8	-1.6	13.9	52.2*	20.8	11.2*
Cc1c(Cc2ccccc2)c(=O)oc2cc(OCC(=O)N[C@@H](Cc3ccccc3)C(=O)O)ccc12	10.3	0.6	0.7	-9.0	0.8	42.2*	44.9*	12.3*
CC(C)(C)c1cc(CP(=O)(c2ccccc2)c2ccccc2)cc(C(C)(C)C)c1O	-50.7	-3.4	5.2	-46.7	8.7	-6.9	/	/
CCN1C(=O)C(CC(=O)Nc2ccc(F)cc2)N(Cc2cccs2)C1=S (stereo unspecified)	-10.2	-7.1	3.5	-13.2	-0.9	1.4	/	/
Cc1cc(C)c(C(=O)Nc2ccc(S(=O)(=O)Nc3onc(C)c3C)cc2)c(C)c1	0.0	1.5	1.0	-1.5	3.4	13.7	/	/
COC(=O)C1=C(C)N(Cc2cccc(C(F)(F)F)c2)C(=NCc2ccccc2C(F)(F)F)NC1c1cccc(F)c1 (stereo unspecified)	21.6	/	-2.0	/	-2.8	2.8	/	/
Cc1cccc(C)c1-n1cccc1/C=C1\SC(=S)N(c2cccc(C(=O)O)c2)C1=O	-20.4	13.9	0.7	-144.9	1.5	83.5*	77.9*	41.0*
COc1cccc([C@@H]2CC=C(C(=O)O)[C@H](c3ccc(F)cc3)N2S(=O)(=O)c2ccc(C)cc2)c1	9.1	6.5	1.2	-14.7	0.4	45.5*	37.1*	9.3*
CCc1ccc(S(=O)(=O)Nc2ccc(-c3nc4cccnc4s3)cc2)s1	-7.7	2.4	2.0	-24.7	-0.6	56.8*	57.6*	21.7*
O=S(=O)(Nc1nc2ccccc2nc1N1CCN(c2ccccn2)CC1)c1ccc(Cl)cc1	4.0	12.4	3.5	-1.2	11.4	53.8*	63.8*	30.7*
CCOc1nc2ccccc2nc1NS(=O)(=O)c1ccc(Cl)cc1	-15.1	11.9	-6.8	-3.1	7.7	40.2*	27.3	4.6*
COc1ccc(NC(=O)CN(C)C(=O)c2ccccc2CCc2ccccc2)cc1	1.1	-6.1	1.0	-18.4	-2.6	-2.7	/	/
COc1ccc(CC(=O)Nc2ccc(C(=O)Nc3ccccc3C(=O)O)cc2)cc1OC	-11.5	3.0	1.0	-10.7	3.4	58.6*	42.0*	9.9*
CCOC(=O)c1sc(N2N=C(C)/C(=C\c3ccc(OCC(=O)OC)cc3)C2=O)nc1C	1.6	15.3	1.7	18.4	1.2	52.1*	45.4*	10.0*
Fc1cccc2sc(Nc3nc4c(F)cccc4s3)nc12	1.8	4.1	1.6	-7.8	-0.5	58.3*	60.2*	23.6*
COc1cc(-c2cc(C(=O)Nc3cc(S(=O)(=O)N4CCOCC4)ccc3O)c3ccccc3n2)cc(OC)c1OC	-2.5	2.4	-1.5	-1.8	0.1	72.2*	74.4*	34.6*
CCCCn1c(N)c(N(CC(C)C)C(=O)c2cccc(S(=O)(=O)N3CCCCC3)c2)c(=O)[nH]c1=O	-5.5	1.0	-3.3	3.8	3.5	3.1	/	/
COc1ccc(C(=O)NCC(c2cccs2)N2CCc3ccccc32)cc1OC (stereo unspecified)	-8.6	5.7	3.8	0.1	-4.4	3.6	/	/

Assay outcomes (PubChem)
